# Test results published in ChEMBL document CHEMBL1124108, “Antihypertensive thiadiazoles. 2. Vasodilator activity of some 2-aryl-5-guanidino-1,3,4-thiadiazoles” (1988).
# Key:
# [1] = test system: Rattus norvegicus; assay: Maximum percentage reduction in mean arterial blood pressure in metacorticoid (DOCA) hypertensive rats at a standard oral dose of 100 mg/kg; assay type: functional
# Method in brief: (§1)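 Rats were DOCA hypertensive. For oral dosing, food was withdrawn 18 h before; rats dosed ip were not starved. The vehicle was isotonic saline. Pressure was recorded by transducer under minimal restraint: twice before dosing, then at 1, 2, 3, 5 and 22 h. MABP was taken as diastolic + one-third pulse pressure. The value is the maximum % fall from the mean of the two pretreatment readings, n = 3-5.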
# [2] = test system: Rattus norvegicus; assay: Maximum percentage reduction in mean blood pressure in metacorticoid (DOCA) hypertensive rats at a standard oral dose of 100 mg/kg; assay type: functional; method in brief: as §1
# [3] = test system: Rattus norvegicus; assay: Maximum percentage reduction in mean blood pressure in metacorticoid (DOCA) hypertensive rats at a standard oral dose of 100 mg/kg; IA = Inactive;Maximum percentage fall in MABP <10%; assay type: functional, organism-based; set-up: dose 100 mg/kg; method in brief: as §1
# [4] = test system: Rattus norvegicus; assay: Summation of percentage reductions, compared to pretreatment controls, in MABP of DOCA hypertensive rats at 1,2,3,5,8 hr after the 50 mg/kg oral dose.; assay type: functional
# Method in brief: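 DOCA hypertensive rats (n = 5) were dosed orally. MABP (diastolic + one-third pulse pressure) was read before dosing and at 1, 2, 3, 5 and 8 h. The value is the sum of the % reductions from pretreatment control over these five time points.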
# [5] = test system: Rattus norvegicus; assay: Maximum percentage reduction in mean blood pressure in metacorticoid (DOCA) hypertensive rats at a standard oral dose of 50 mg/kg; assay type: functional; method in brief: as §1
smiles,measurement,setting,value
Cc1ccccc1-c1nnc(N/C(N)=N\CCCN(C)C)s1.Cl,Reduction,[1],20%
Cc1ccsc1-c1nnc(N=C(N)N)s1.Cl,Reduction,[2],14%
Cl.N=C(N)Nc1nnc(-c2ccccc2[N+](=O)[O-])s1,Reduction,[2],17%
Cl.N=C(N)Nc1nnc(-c2ccccc2Cl)s1,Reduction,[1],30%
COCC/N=C(/N)Nc1nnc(-c2ccccc2I)s1.Cl,Reduction,[2],33%
CCCC/N=C(\NCCCN(C)C)Nc1nnc(-c2ccccc2C)s1,Reduction,[3],Not significant
Cc1ccccc1-c1nnc(NC(=N)NCC2CCCO2)s1.Cl (centres undefined),Reduction,[2],17%
CCCCC/N=C(/N)Nc1nnc(-c2ccccc2C)s1.Cl,Reduction,[2],23%
COCC/N=C(/N)Nc1nnc(-c2ccc(F)cc2C)s1.Cl,Reduction,[2],33%
N=C(N)Nc1nnc(C2CCCCC2)s1,Reduction,[3],Not significant
Cl.N=C(N)Nc1nnc(-c2cccc(Cl)c2)s1,Reduction,[1],12%
Cc1ccc(-c2nnc(N=C(N)N)s2)cc1,Reduction,[3],Not significant
CCCOc1ccccc1-c1nnc(N=C(N)N)s1.Cl,Reduction,[2],12%
Cc1ccccc1-c1nnc(NC(=N)NCCCO)s1.Cl,Reduction,[2],24%
CCc1ccccc1-c1nnc(N=C(N)N)s1,Reduction,[2],12%
C=CCNC(=N)Nc1nnc(-c2ccccc2C)s1.Cl,Reduction,[1],28%
Cl.N=C(N)Nc1nnc(-c2ccc(Cl)c(Cl)c2)s1,Reduction,[2],15%
CSCC/N=C(/N)Nc1nnc(-c2ccccc2C)s1.Cl,Reduction,[1],18%
Cc1ccccc1-c1nnc(NC(=N)N(C)C)s1.Cl,Reduction,[2],18%
Cc1cccc(-c2nnc(N=C(N)N)s2)c1.Cl,Reduction,[2],19%
Cl.N=C(N)Nc1nnc(-c2ccccc2N)s1,Reduction,[2],14%
CCC[S+]([O-])c1ccccc1-c1nnc(N=C(N)N)s1.Cl (centres undefined),Reduction,[2],13%
Cc1cccc(-c2nnc(N=C(N)N)s2)c1C.Cl,Reduction,[2],14%
Cc1ccccc1-c1nnc(NN)s1,Summation MABP,[4],206
same,Reduction,[5],48%
COc1ccccc1-c1nnc(N=C(N)N)s1.Cl,Reduction,[2],26%
Cc1ccccc1-c1nnc(NC(=N)N(C)CC(C)O)s1.Cl (centres undefined),Reduction,[2],21%
Cc1ccccc1-c1nnc(NC(=N)N2CCCC2)s1,Reduction,[3],Not significant
Cc1ccccc1-c1nnc(N/C(N)=N\C(C)C)s1.Cl,Reduction,[1],23%
Cc1ccc(-c2nnc(N=C(N)N)s2)c(C)c1,Reduction,[3],Not significant
Cc1ccccc1-c1nnc(NC(=N)NC(C)(C)C)s1.Cl,Reduction,[1],18%
Cc1ccc(-c2nnc(NC3=NCCN3)s2)c(C)c1.Cl,Reduction,[1],24%
Cc1ccccc1-c1nnc(NC2=NCCN2C)s1,Reduction,[3],Not significant
C/N=C(/NC)Nc1nnc(-c2ccccc2C)s1.Cl,Reduction,[2],27%
N=C(N)Nc1nnc(-c2ccccc2O)s1,Reduction,[3],Not significant
Cc1ccccc1-c1nnc(NC(=N)N2CCN(C)CC2)s1.Cl,Reduction,[2],18%
Cc1ccccc1-c1nnc(NC(=N)NCCN)s1.Cl,Reduction,[1],32%
CCOCC/N=C(/N)Nc1nnc(-c2ccccc2C)s1.Cl,Reduction,[2],34%
Cc1ccc(F)cc1-c1nnc(N=C(N)N)s1.Cl,Reduction,[2],21%
COc1cccc(-c2nnc(N=C(N)N)s2)c1,Reduction,[3],Not significant
Cc1ccccc1-c1nnc(N=C2N(C)CCN2C)s1,Reduction,[3],Not significant
Cl.N=C(N)Nc1nnc(-c2ccc(F)cc2)s1,Reduction,[1],20%
Cl.N=C(N)Nc1nnc(-c2ccccc2)s1,Reduction,[1],30%
Cl.N=C(N)Nc1nnc(-c2ccc(C(F)(F)F)cc2)s1,Reduction,[1],18%
